Reference: ChEMBL document CHEMBL2406966, “Structure and Property Based Design of Pyrazolo[1,5-a]pyrimidine Inhibitors of CK2 Kinase with Activity in Vivo” (ACS Med Chem Lett, 2013)
≈ marks a conversion by molar mass, not a printed value. Each block holds one compound with its values, some of them ahead of it. Calls of active or inactive are those of the source. The calls are words filed in the database; no cut-off is given here.

What was measured:
[1] = cells; settings: Homo sapiens, HCT-116
[2] = Inhibition of casein kinase-2 (unknown origin); parameters: species or system Homo sapiens
How it was run: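 Recombinant human full-length CK2α phosphorylating a synthetic peptide substrate, run at Km ATP concentration.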

[3] = Antitumor activity against human DLD2 cells xenografted in mouse assessed as tumor growth inhibition at 5 mg/kg, po bid after 14 days relative to control; assay type: functional; settings: DLD2, 336 h, read-out: TGI
[4] = molecular target: Homeodomain-interacting protein kinase 2 (Homo sapiens, UniProt Q9H2X6); assay: Inhibition of Hipk-2 (unknown origin)
[5] = system: HCT-116; assay: Growth inhibition of human HCT116 cells after 72 hrs by Alamar blue assay; assay type: functional; settings: HCT-116, 72 h
[6] = system: Mus musculus; assay: In vivo inhibition of CK2 in human DLD2 cells xenografted in mouse assessed as inhibition of AKT phosphorylation at Ser129 at 10 mg/kg, po measured at 24 hrs by Western blot analysis; assay type: functional, organism-based; parameters: dose 10 mg/kg
How it was run: (§1)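 Mice bearing DLD-1 xenografts overexpressing AKT1 received a single oral dose (10 or 12.5 mg/kg). Tumour cell lysates were taken at 3, 8 and 24 h post-dose and probed for pAKT S129 by Western blot.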

[7] = system: Mus musculus; assay: In vivo inhibition of CK2 in human DLD2 cells xenografted in mouse assessed as inhibition of AKT phosphorylation at Ser129 at 10 mg/kg, po measured up to 24 hrs by ELISA; assay type: functional, organism-based; parameters: dose 10 mg/kg
How it was run: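 DLD-1 AKT1-overexpressing xenograft mice received a single oral dose of 10 mg/kg. pAKT S129 in tumour cell lysates was quantified by ELISA over time and plotted against plasma drug concentration.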

[8] = Antitumor activity against human DLD2 cells xenografted in mouse assessed as tumor growth inhibition at 10 mg/kg, po qd after 14 days relative to control; assay type: functional; settings: DLD2, 336 h, read-out: TGI
[9] = Aqueous solubility of the compound in phosphate buffer at pH 7.4 after 24 hrs; assay type: physicochemical
[10] = Intrinsic clearance in rat liver microsomes; assay type: ADME, Microsome; settings: read-out: CLH
How it was run: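 Incubation with rat liver microsomes; intrinsic clearance reported in μL/min/mg.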

[11] = system: Mus musculus; assay: In vivo inhibition of CK2 in human DLD2 cells xenografted in mouse assessed as inhibition of AKT phosphorylation at Ser129 at 10 mg/kg, po measured at 3 to 8 hrs by Western blot analysis; assay type: functional, organism-based; parameters: dose 10 mg/kg
How it was run: as §1

[12] = Fraction unbound in human plasma at 10 uM by equilibrium dialysis method; assay type: ADME, cell-free
[13] = molecular target: Dual specificity tyrosine-phosphorylation-regulated kinase 1A (Homo sapiens) (UniProt Q13627); assay: Inhibition of Dyrk-1 (unknown origin) assessed as residual activity at 0.1 uM/L relative to control
How it was run: (§2)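 KINOMEscan competition binding panel measuring displacement of an immobilized, active-site-directed ligand. Test concentration was 0.1 μM/L. Read-out was residual activity as % of DMSO control.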

[14] = Plasma half life in rat at 10 mg/kg, po; assay type: ADME, organism-based; parameters: dose 10 mg/kg, route oral
How it was run: (§3)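 Rats were given a single oral dose of 10 mg/kg. Plasma pharmacokinetics yielded bioavailability (F, %), half-life (h) and clearance (mL/min/kg).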

[15] = molecular target: Glycogen synthase kinase-3 beta (Homo sapiens, UniProt P49841); assay: Inhibition of GSK3beta (unknown origin)
[16] = molecular target: Death-associated protein kinase 3 (Homo sapiens) (UniProt O43293); assay: Inhibition of Dapk-3 (unknown origin) assessed as residual activity at 0.1 uM/L relative to control
How it was run: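 Kinome-wide competition binding panel: measures the compound's ability to compete with an immobilized, active-site-directed ligand for kinase binding. Inhibitor tested at 0.1 μM/L. Read-out is residual activity as a percentage of the DMSO control.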

[17] = molecular target: T1, Dual specificity tyrosine-phosphorylation-regulated kinase 2 (Homo sapiens) (UniProt Q92630); assay: Inhibition of Dyrk-2 (unknown origin) assessed as residual activity at 0.1 uM/L relative to control
T1 sequence (whole entry): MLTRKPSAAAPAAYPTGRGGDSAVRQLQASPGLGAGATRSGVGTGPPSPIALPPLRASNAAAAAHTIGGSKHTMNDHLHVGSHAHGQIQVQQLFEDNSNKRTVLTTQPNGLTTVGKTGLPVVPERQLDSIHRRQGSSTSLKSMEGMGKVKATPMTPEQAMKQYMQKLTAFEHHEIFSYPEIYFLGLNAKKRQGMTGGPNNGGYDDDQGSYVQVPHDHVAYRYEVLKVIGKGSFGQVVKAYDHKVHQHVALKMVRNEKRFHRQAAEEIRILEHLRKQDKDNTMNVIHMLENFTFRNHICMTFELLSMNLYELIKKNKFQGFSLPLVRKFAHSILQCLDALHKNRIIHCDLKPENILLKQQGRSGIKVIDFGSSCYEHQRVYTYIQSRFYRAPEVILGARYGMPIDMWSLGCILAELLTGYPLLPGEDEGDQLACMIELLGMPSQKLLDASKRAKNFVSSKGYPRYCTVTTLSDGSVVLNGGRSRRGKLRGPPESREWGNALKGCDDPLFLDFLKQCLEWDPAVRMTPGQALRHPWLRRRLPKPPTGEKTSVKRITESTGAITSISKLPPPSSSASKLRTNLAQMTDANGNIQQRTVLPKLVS
How it was run: as §2

[18] = molecular target: Homeodomain-interacting protein kinase 3 (Homo sapiens) (UniProt Q9H422); assay: Inhibition of Hipk-3 (unknown origin) assessed as residual activity at 0.1 uM/L relative to control
How it was run: as §2

[19] = molecular target: Cyclin-dependent kinase 2 (Homo sapiens, UniProt P24941); assay: Inhibition of CDK2 (unknown origin)
[20] = molecular target: Homeodomain-interacting protein kinase 1 (Homo sapiens) (UniProt Q86Z02); assay: Inhibition of Hipk-1 (unknown origin) assessed as residual activity at 0.1 uM/L relative to control
How it was run: as §2

[21] = molecular target: Death-associated protein kinase 1 (Homo sapiens) (UniProt P53355); assay: Inhibition of Dapk-1 (unknown origin) assessed as residual activity at 0.1 uM/L relative to control
How it was run: as §2

[22] = molecular target: Death-associated protein kinase 2 (Homo sapiens) (UniProt Q9UIK4); assay: Inhibition of Dapk-2 (unknown origin) assessed as residual activity at 0.1 uM/L relative to control
How it was run: as §2

[23] = molecular target: Serine/threonine-protein kinase pim-3 (Homo sapiens, UniProt Q86V86); assay: Inhibition of PIM3 (unknown origin)
[24] = molecular target: T2, Dual specificity tyrosine-phosphorylation-regulated kinase 3 (Homo sapiens, UniProt O43781); assay: Inhibition of Dyrk-3 (unknown origin)
T2 sequence (O43781 whole entry): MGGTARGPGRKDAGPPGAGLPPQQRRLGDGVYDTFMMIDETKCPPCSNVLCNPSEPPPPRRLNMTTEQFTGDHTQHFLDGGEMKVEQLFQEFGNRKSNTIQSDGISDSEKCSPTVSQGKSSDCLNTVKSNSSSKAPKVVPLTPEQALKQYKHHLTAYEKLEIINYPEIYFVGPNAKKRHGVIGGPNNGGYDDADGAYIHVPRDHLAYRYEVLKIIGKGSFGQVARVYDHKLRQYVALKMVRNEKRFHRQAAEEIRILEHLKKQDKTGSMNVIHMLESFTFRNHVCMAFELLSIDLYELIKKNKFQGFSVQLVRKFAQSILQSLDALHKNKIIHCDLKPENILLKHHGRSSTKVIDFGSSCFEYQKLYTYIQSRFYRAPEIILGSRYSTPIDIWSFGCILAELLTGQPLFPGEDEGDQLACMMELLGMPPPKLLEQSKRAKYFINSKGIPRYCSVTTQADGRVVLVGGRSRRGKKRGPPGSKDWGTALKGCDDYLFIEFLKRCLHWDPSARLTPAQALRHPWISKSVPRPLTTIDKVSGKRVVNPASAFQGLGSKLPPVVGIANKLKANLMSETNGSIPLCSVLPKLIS

[25] = physchem; settings: octanol/water, pH 7.4
[26] = Clearance in rat at 10 mg/kg, po; assay type: ADME, organism-based; parameters: dose 10 mg/kg, route oral; settings: in vivo
How it was run: as §3

[27] = molecular target: Voltage-gated inwardly rectifying potassium channel KCNH2 (Homo sapiens, UniProt Q12809); assay: Binding affinity to human ERG expressed in CHO cells by IonWorks assay
[28] = Oral bioavailability in rat at 10 mg/kg; assay type: ADME, organism-based; settings: in vivo
How it was run: as §3

[29] = molecular target: Casein kinase II subunit alpha (Homo sapiens, UniProt P68400); assay: Inhibition of N-terminal His6X-tagged recombinant human full length casein kinase-2alpha expressed in SF21 cells using BODIPY-FL-RRRDDDSDDD-CONH2 as substrate preincubated for 20 mins measured after 90 mins by mobility shift assay
[30] = system: MDR1; assay: Apparent permeability across apical to basolateral side in porcine LLC cells expressing MDR1; assay type: ADME, cell-based, Sus scrofa; settings: pig, LLC-PK1
How it was run: (§4)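 MDR1-expressing LLCK cell monolayers. Apical-to-basolateral apparent permeability (Papp) measured in cm/s; efflux ratio also determined.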

[31] = system: MDR1; assay: Efflux ratio of apparent permeability across apical to basolateral side in porcine LLC cells expressing MDR1; assay type: ADME, cell-based, Sus scrofa; settings: pig, LLC-PK1
How it was run: as §4

[32] = Cmax in po dosed rat; assay type: ADME, organism-based; parameters: route oral; settings: in vivo

Chain of Casein kinase II subunit alpha (P68400 whole entry): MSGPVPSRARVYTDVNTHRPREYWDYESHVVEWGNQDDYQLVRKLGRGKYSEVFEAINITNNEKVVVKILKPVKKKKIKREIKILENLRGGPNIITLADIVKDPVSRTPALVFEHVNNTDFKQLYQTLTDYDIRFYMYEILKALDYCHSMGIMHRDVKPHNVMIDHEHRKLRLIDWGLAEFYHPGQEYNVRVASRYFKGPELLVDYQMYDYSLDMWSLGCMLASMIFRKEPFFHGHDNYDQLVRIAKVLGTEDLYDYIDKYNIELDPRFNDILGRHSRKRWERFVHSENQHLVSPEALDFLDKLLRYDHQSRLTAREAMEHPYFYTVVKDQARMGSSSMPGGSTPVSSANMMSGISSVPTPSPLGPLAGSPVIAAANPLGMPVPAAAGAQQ
Chain of Voltage-gated inwardly rectifying potassium channel KCNH2 (Q12809 whole entry): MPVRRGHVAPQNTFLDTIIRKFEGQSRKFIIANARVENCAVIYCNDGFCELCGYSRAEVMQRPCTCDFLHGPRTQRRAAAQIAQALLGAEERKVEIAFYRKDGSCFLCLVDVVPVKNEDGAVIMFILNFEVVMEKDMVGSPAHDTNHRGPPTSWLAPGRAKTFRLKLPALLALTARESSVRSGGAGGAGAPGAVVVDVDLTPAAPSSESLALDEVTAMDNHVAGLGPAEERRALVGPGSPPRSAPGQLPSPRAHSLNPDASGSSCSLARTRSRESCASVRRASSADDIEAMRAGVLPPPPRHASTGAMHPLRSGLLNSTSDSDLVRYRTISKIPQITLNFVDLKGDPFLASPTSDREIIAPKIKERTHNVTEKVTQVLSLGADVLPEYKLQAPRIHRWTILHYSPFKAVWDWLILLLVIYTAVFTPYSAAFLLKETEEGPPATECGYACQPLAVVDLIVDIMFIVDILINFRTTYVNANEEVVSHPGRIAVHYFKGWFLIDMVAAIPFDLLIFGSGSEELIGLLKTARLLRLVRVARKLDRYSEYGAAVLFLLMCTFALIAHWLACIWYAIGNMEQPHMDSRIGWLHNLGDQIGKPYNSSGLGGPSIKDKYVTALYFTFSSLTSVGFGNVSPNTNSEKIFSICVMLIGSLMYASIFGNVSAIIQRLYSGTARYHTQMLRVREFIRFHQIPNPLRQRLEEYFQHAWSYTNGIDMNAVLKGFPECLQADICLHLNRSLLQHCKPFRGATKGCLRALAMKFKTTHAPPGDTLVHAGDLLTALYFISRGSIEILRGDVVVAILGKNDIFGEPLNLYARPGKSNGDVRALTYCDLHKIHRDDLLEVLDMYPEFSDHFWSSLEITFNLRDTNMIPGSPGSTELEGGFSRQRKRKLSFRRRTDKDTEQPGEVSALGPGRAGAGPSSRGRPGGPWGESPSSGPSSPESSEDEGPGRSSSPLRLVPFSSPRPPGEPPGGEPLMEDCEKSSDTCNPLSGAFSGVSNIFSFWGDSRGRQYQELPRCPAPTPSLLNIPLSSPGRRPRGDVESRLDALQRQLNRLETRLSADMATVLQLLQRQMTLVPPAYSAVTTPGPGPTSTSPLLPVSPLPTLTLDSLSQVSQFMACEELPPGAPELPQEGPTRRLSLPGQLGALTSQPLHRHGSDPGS
Chain of Death-associated protein kinase 3 (Homo sapiens) (O43293 whole entry, looked up): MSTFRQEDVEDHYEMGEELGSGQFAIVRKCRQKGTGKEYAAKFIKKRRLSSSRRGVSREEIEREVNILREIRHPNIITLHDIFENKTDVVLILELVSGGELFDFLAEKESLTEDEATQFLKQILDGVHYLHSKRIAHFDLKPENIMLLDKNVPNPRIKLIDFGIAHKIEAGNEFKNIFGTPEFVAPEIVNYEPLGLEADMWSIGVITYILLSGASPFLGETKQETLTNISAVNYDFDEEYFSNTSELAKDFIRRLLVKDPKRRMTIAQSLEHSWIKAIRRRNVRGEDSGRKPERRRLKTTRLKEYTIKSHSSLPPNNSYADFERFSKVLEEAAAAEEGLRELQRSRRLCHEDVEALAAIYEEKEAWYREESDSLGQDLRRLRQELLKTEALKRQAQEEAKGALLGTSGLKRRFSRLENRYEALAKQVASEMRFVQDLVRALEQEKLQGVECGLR
Chain of Glycogen synthase kinase-3 beta (P49841 whole entry): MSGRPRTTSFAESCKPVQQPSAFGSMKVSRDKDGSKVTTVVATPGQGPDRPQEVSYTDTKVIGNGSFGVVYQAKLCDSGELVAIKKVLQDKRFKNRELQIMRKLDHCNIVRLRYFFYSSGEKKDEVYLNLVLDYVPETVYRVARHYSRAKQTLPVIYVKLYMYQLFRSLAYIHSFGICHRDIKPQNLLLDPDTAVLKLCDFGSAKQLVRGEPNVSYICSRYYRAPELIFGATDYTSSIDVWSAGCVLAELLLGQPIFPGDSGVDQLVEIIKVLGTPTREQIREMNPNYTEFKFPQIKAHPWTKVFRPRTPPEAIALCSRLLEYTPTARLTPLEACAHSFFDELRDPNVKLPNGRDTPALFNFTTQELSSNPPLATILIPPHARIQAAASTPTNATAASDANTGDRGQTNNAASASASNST
Chain of Homeodomain-interacting protein kinase 1 (Homo sapiens) (Q86Z02 whole entry, looked up): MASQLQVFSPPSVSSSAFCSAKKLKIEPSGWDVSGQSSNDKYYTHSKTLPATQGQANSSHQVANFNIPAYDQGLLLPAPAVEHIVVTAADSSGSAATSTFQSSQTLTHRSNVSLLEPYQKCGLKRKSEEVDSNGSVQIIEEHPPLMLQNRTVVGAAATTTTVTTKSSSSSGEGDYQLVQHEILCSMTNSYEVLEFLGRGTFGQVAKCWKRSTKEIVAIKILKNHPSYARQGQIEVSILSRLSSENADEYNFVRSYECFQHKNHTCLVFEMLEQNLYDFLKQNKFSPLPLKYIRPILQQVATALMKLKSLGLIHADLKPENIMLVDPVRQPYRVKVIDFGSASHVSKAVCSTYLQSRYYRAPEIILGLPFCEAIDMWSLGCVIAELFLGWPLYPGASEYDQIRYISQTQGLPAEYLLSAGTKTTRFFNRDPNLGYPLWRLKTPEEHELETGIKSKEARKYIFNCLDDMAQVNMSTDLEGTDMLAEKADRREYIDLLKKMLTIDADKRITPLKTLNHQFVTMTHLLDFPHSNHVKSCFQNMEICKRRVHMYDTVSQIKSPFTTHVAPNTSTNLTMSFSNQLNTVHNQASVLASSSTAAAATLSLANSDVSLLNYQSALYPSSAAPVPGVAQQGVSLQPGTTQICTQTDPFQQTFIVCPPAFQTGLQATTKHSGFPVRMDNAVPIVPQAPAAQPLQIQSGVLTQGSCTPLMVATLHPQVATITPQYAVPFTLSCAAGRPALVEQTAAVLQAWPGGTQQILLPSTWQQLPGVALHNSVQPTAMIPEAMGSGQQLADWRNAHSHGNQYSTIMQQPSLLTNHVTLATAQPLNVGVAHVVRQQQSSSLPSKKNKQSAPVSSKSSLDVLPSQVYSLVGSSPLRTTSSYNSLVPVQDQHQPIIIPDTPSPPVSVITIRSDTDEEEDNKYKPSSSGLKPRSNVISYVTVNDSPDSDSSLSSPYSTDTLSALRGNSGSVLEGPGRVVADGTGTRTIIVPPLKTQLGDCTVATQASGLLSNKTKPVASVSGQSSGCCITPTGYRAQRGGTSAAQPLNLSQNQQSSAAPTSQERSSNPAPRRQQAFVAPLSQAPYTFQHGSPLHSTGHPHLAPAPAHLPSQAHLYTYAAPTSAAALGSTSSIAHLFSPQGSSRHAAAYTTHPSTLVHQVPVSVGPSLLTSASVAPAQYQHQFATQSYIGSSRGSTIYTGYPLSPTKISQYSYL
Chain of Death-associated protein kinase 2 (Homo sapiens) (Q9UIK4 whole entry, looked up): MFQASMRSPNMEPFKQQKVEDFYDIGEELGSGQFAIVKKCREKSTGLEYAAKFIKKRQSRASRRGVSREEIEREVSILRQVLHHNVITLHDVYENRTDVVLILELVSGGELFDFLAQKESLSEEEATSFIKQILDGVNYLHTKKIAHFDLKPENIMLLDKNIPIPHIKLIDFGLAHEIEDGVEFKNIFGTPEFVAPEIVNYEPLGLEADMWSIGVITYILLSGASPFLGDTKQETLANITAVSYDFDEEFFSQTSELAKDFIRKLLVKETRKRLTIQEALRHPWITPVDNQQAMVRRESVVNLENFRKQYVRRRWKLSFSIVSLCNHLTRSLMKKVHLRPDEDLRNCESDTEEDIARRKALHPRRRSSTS

- IC50 [1]: > 3300 nM
- IC50 [2]: 270 nM
SMILES: CC(=O)Nc1cc(Nc2cc(NC3CC3)n3nccc3n2)ccc1C

- IC50 [4]: 40 nM
- GI50 [5]: 81 nM
- solubility at 24 h [9]: 8 µM (≈ 2.89 µg/mL)
- microsomal CLint [10]: 15 µL/min/mg
- fraction unbound at 10 µM [12]: 0.08
- Activity [13]: 43%
- half-life [14]: 2.6 h
- IC50 [15]: 2600 nM
- Activity [17]: 18%
- Activity [18]: 39%
- IC50 [19]: 7200 nM
- Activity [20]: 38%
- IC50 [23]: 150 nM
- IC50 [24]: 70 nM
- logD at 5 h [25]: 2.4
SMILES: CC(=O)Nc1cc(Nc2cc(NC3CC3)n3ncc(C#N)c3n2)ccc1C
- inhibition in vivo at 5 mg/kg [3]: 37%
- inhibition [6]: inactive
- inhibition [7]: Active
- inhibition in vivo at 10 mg/kg [8]: 28%
- inhibition [11]: Active
- Activity [16]: 22%
- Activity [21]: 21%
- Activity [22]: 43%

- CL/F [26]: 23 mL/min/kg
- IC50 [1]: 6 nM
- GI50 [5]: 59 nM
- bioavailability [28]: 47%
- solubility at 24 h [9]: 11 µM (≈ 4.44 µg/mL)
- microsomal CLint [10]: < 4 µL/min/mg
- IC50 [29]: < 3 nM
- fraction unbound at 10 µM [12]: 0.2
- half-life [14]: 1.4 h
- logD at 5 h [25]: 2.2
SMILES: CC(=O)Nc1cc(Nc2cc(NC3COC3)n3ncc(C#N)c3n2)ccc1C1CC1
- IC50 [27]: > 33000 nM

- GI50 [5]: 100 nM
- solubility at 24 h [9]: 3 µM (≈ 1.45 µg/mL)
- microsomal CLint [10]: 65 µL/min/mg
- IC50 [29]: < 3 nM
- Papp A→B [30]: 0.2 ×10⁻⁶ cm/s
- efflux ratio [31]: 100
- Cmax [32]: < 100 nM
- logD at 5 h [25]: 2.5
SMILES: CC(=O)Nc1cc(Nc2cc(Nc3ccn(CCN4CCCC4)n3)n3ncc(C#N)c3n2)ccc1C
